The test system of experiment [1] is MDA-MB-231. Put plainly: Antiproliferative activity against human MDA-MB-231 cells after 4 days. In kind it is functional, cell-based. The note with it: MDA-MB-231, 96 h.
The next experiment has as its system MCF7. Put plainly: Antiproliferative activity against human MCF7 cells after 5 days. It is filed as functional, cell-based. The conditions noted are these: MCF7, 120 h.
Experiment [2] in a line: Inhibition of temperature-induced tubulin polymerization of calf brain. More on the design: species or system Bos taurus. Summed up:
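Tubulin from fresh calf brain cortex, purified by temperature-dependent polymerization/depolymerization cycles and checked by PAGE, in PEMG buffer. Supernatant mixed with compound in DMSO at varying concentrations, preincubated 15 min at 37 °C, chilled, then 25 mM GTP solution added. Temperature switched from 2 to 37 °C in cuvettes; turbidity at 350 nm over 20 min. Mean of two controls = 100%; IC50 from three independent experiments.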

Experiment [3] relates to U-87MG ATCC. Put plainly: Effect on cell morphology in human U87 cells assessed as disruption of microtubule network and loss of function at 10 nM after 3 hrs. It is filed as functional, cell-based. Summed up:
(§1)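 U-87 MG glioma cells at 75% confluence treated 3 h at 37 °C; vehicle ethanol. Fixed in 4% paraformaldehyde, permeabilized with 1% Triton X-100. Chromatin stained with SYTOX Green; microtubules with mouse anti-α-tubulin and Cy5 goat anti-mouse antibody (1:200). Imaged by confocal laser scanning microscopy.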

Experiment [4] has as its system MDA-MB-231. Put plainly: Cell cycle arrest in MDA-MB-231 cells by accumulation at G2/M phase after 24 hrs by flow cytometry. In kind it is functional, cell-based. The conditions noted are these: Homo sapiens. Summed up: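 MDA-MB 231 cells at 70–80% confluence exposed 24 h to compounds diluted from DMF stocks (0.1% DMF final), various concentrations, vincristine reference. Cells trypsinized, fixed in 70% ethanol, DNA-extracted, stained with propidium iodide ≥30 min at room temperature. 8000–15,000 events per sample by flow cytometry; sub-G1, G0/G1, S, G2/M fractions. Representative of two experiments.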
In general terms: A flow cytometer gives signals particle by particle.

Experiment [5] has as its system U-87MG ATCC. Put plainly: Effect on cell morphology in human U87 cells assessed as condensation of microtubule around the nucleus and loss of function at 50 nM after 3 hrs. In kind it is functional, cell-based. Summed up: as §1
For a further experiment, the target named is Tubulin (Homo sapiens) (UniProt P68371+Q9H4B7+P0DPH7+P68366+Q13509+Q71U36+P04350+Q3ZCM7+P07437+P68363+Q9BQE3+Q6PEY2+Q13885+Q9BVA1+Q9BUF5). Kind of experiment: Inhibition of tubulin polymerization at 5 uM by microplate assay. It is filed as protein-complex assay. Summed up: (§2)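 Commercial microplate tubulin kit in G-PEM buffer with 5% glycerol. Compounds from DMSO stocks, diluted 1:10 in G-PEM, added to wells prewarmed to 37 °C. Cold tubulin added; absorbance at 355 nm read every minute over about 28–30 min at 37 °C after shift from 2 °C. Solvent controls; colchicine and docetaxel as references.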

The next experiment concerns the target Tubulin. Kind of experiment: Inhibition of tubulin polymerization by microplate assay. In kind it is protein-complex assay, Homo sapiens. Summed up: as §2

Consider 34 molecules from ChEMBL document CHEMBL1143713, “Antimitotic activities of 2-phenylindole-3-carbaldehydes in human breast cancer cells” (Bioorg Med Chem, 2007).

Active and inactive are the calls of the source. The calls are words filed in the database; no cut-off is given here.

One may read the IC50 as the concentration that inhibits the measured activity by half. With `CCCCc1ccc(-c2[nH]c3ccc(CC)cc3c2C=O)cc1`, the IC50 in the experiment with MDA-MB-231 [1] worked out at 0.3 µM; in the experiment with MCF7, 0.2 µM.

As to `COc1ccc(-c2[nH]c3ccc(F)cc3c2C=O)cc1`, the IC50 was determined as 0.54 µM in the experiment on MDA-MB-231 [1] and 0.24 µM in the experiment with MCF7.

As for `COc1ccc(-c2[nH]c3cc(Cl)c(C)cc3c2C=O)cc1`, the IC50 with MDA-MB-231 [1] is 0.026 µM; in the experiment on MCF7, 0.062 µM.

`COc1ccc(-c2[nH]c3ccc(C(C)C)cc3c2C=O)cc1`: the IC50 came to 0.029 µM in the experiment on MDA-MB-231 [1] and 0.097 µM with MCF7.

In the case of `COc1ccc(-c2[nH]c3cc(F)ccc3c2C=O)cc1`, the IC50 in the experiment on MDA-MB-231 [1] was determined as 0.059 µM; in experiment [2], 1.8 µM.

With `COc1cccc(-c2[nH]c3cc(OC)ccc3c2C=O)c1`, the IC50 in the experiment with MDA-MB-231 [1] was found to be 1.03 µM; in the experiment on MCF7, 0.39 µM.

In the case of `COc1ccc2c(C=O)c(-c3ccc(C)cc3)[nH]c2c1`, the results for the IC50 in the experiment on MDA-MB-231 [1] and in the experiment with MCF7 were 0.031 µM and 0.1 µM, respectively.

For `Cc1ccc(-c2[nH]c3ccc(C)cc3c2C=O)cc1`, the results for the IC50 in the experiment on MDA-MB-231 [1] and in the experiment with MCF7 were 0.048 µM and 0.165 µM, respectively.

Regarding `CC[C@]1(O)C[C@H]2CN(CCc3c([nH]c4ccccc34)[C@@](C(=O)OC)(c3cc4c(cc3OC)N(C=O)[C@H]3[C@@](O)(C(=O)OC)[C@H](OC(C)=O)[C@]5(CC)C=CCN6CC[C@]43[C@@H]65)C2)C1`, the result in the experiment with U-87MG ATCC [3] and in the experiment with MDA-MB-231 [4] was Active.

Turning to `COc1ccc(-c2[nH]c3ccc(C(C)(C)C)cc3c2C=O)cc1`, the IC50 with MDA-MB-231 [1] stood at 0.28 µM; in the experiment with MCF7, 0.58 µM.

As to `CCCCc1ccc2[nH]c(-c3ccc(OC)cc3)c(/C=N\O)c2c1`, in the experiment on MDA-MB-231 [4], the result was Active. Further, the IC50 in the experiment with MDA-MB-231 [1] came to 0.04 µM; in the experiment on MCF7 it was 0.212 µM.

Take `CCCCc1ccc2[nH]c(-c3ccc(C)cc3)c(C=O)c2c1`: in the experiment with MDA-MB-231 [4], the outcome was Active. Further, the IC50 came out at 0.034 µM in the experiment on MDA-MB-231 [1] and 0.054 µM with MCF7.

The term inhibition denotes the percentage by which the read-out fell short of the control. On to `CCCCc1ccc2[nH]c(-c3ccc(OC)cc3)c(C=O)c2c1`, for which the outcome in the experiment with U-87MG ATCC [5] and in the experiment with MDA-MB-231 [4] was Active. In addition, the inhibition against Tubulin (Homo sapiens) was determined as 23%. For the same molecule, the IC50 in the experiment on MDA-MB-231 [1] was determined as 0.0067 µM; with MCF7 it was 0.022 µM.

Turning to `CCCCc1ccc2[nH]c(-c3ccc(C(F)(F)F)cc3)c(/C=N\C)c2c1`, the IC50 with MDA-MB-231 [1] was 0.032 µM; with MCF7 it was 0.14 µM.

Turning to `Cc1ccc(-c2[nH]c3cc(Cl)ccc3c2C=O)cc1`, the IC50 in the experiment with MDA-MB-231 [1] amounted to 0.0078 µM; in the experiment with MCF7, 0.037 µM.

Take `CCCc1ccc2[nH]c(-c3ccc(OC)cc3)c(C=O)c2c1`: the IC50 came out at 0.02 µM in the experiment with MDA-MB-231 [1] and 0.054 µM in the experiment with MCF7.

Consider `CCCCc1ccc2[nH]c(-c3ccc(C(F)(F)F)cc3)c(/C=N\O)c2c1`, for which the IC50 in the experiment on MDA-MB-231 [1] amounted to 0.497 µM; in the experiment on MCF7, 1.66 µM.

`CCCCCc1ccc2[nH]c(-c3ccc(C(F)(F)F)cc3)c(C=O)c2c1`: the IC50 stood at 0.042 µM with MDA-MB-231 [1] and 0.067 µM in the experiment with MCF7.

As to `COc1ccc(-c2[nH]c3cc(OC)ccc3c2C=O)cc1`, the IC50 in the experiment with MDA-MB-231 [1] amounted to 0.035 µM; in the experiment on MCF7, 0.16 µM; in experiment [2] it was 1.5 µM.

For `CCCCCCc1ccc2[nH]c(-c3ccc(C(F)(F)F)cc3)c(C=O)c2c1`, the IC50 with MDA-MB-231 [1] was determined as 0.043 µM; in the experiment on MCF7 it was 0.022 µM.

For the molecule `COc1ccc(-c2[nH]c3cc(Cl)ccc3c2C=O)cc1`, the IC50 was found to be 0.027 µM in the experiment on MDA-MB-231 [1] and 0.065 µM in the experiment with MCF7.

With `CCCCCc1ccc2[nH]c(-c3ccc(OC)cc3)c(/C=N\C)c2c1`, the IC50 in the experiment on MDA-MB-231 [1] stood at 0.006 µM; in the experiment on MCF7, 0.021 µM.

With `CCCCc1ccc2[nH]c(-c3ccc(F)cc3)c(C=O)c2c1`, the IC50 in the experiment with MDA-MB-231 [1] worked out at 0.35 µM; in the experiment on MCF7 it was 0.2 µM.

As to `COc1ccc(-c2[nH]c3ccc(OC)cc3c2C=O)cc1`, in experiment [2], the IC50 came to 4 µM.

In the case of `COc1ccc(-c2[nH]c3ccc(CC(C)C)cc3c2C=O)cc1`, the IC50 was 0.072 µM in the experiment on MDA-MB-231 [1] and 0.18 µM with MCF7.

In the case of `COc1ccc(-c2[nH]c3ccc(C)cc3c2C=O)cc1`, the outcome in the experiment with MDA-MB-231 [4] was Active. The IC50 in the experiment on MDA-MB-231 [1] came out at 0.086 µM; in the experiment on MCF7, 0.14 µM.

With `CCCCc1ccc2[nH]c(-c3ccc(CC)cc3)c(C=O)c2c1`, in the experiment with MDA-MB-231 [4], the result was Active. The IC50 in the experiment with MDA-MB-231 [1] worked out at 0.027 µM; in the experiment on MCF7, 0.058 µM.

With `COc1ccc2c(C=O)c(-c3ccc(OC)c(O)c3)[nH]c2c1`, the IC50 came out at 0.8 µM in the experiment with MDA-MB-231 [1] and 1.65 µM with MCF7.

Regarding `CCCCc1ccc2[nH]c(-c3ccc(OC)cc3)c(/C=N\C)c2c1`, the result with MDA-MB-231 [4] was Active. Also, the IC50 was determined as 0.006 µM with MDA-MB-231 [1], 0.027 µM with MCF7 and 1.2 µM at Tubulin.

For `COc1ccc2c(C=O)c(-c3ccc(OC)c(OC)c3)[nH]c2c1`, the IC50 in the experiment on MDA-MB-231 [1] came to 0.27 µM; in the experiment on MCF7, 0.02 µM.

On to `CCCCCc1ccc2[nH]c(-c3ccc(OC)cc3)c(C=O)c2c1`, for which the values for the half-inhibitory concentration (IC50) in the experiment with MDA-MB-231 [1] and in the experiment on MCF7 were 0.0055 µM and 0.02 µM, respectively.

`CCCCCCc1ccc2[nH]c(-c3ccc(OC)cc3)c(C=O)c2c1`: the result in the experiment on MDA-MB-231 [4] was Active. Moreover, the results for the half-maximal inhibitory concentration (IC50) with MDA-MB-231 [1] and with MCF7 were 0.0074 µM and 0.006 µM, respectively.

On to `CCCCc1ccc2[nH]c(-c3ccc(C(F)(F)F)cc3)c(C=O)c2c1`, for which, on Tubulin (Homo sapiens), the result was inactive. Further, in the experiment on MDA-MB-231 [4], the result was Active. For the same molecule, the IC50 was found to be 0.033 µM with MDA-MB-231 [1] and 0.066 µM in the experiment on MCF7.

As to `C/N=C\c1c(-c2ccc(OC)cc2)[nH]c2cc(OC)ccc12`, the IC50 was found to be 0.034 µM in the experiment with MDA-MB-231 [1], 0.22 µM in the experiment on MCF7 and 1.8 µM in experiment [2].
